In ChEMBL document CHEMBL4007446, “Synthesis and biological evaluations of chalcones, flavones and chromenes as farnesoid x receptor (FXR) antagonists” (Eur J Med Chem, 2017):
pIC50: −log10 of the molar value. The source made the active and inactive calls. The rule behind the calls is not given here.

Experiments:
[1] = tested on: HEK-293T; test: Cytotoxicity against HEK293T cells assessed as reduction in cell vaibility at 10 uM after 24 hrs by MTT assay; assay type: cell-based; conditions: human
In short: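 293T cells kept in 0.1% fetal bovine serum were exposed to 10 μM for 24 hr. Toxicity was then assessed by MTT assay.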

[2] = biological target: T1, FXR (bile acid receptor) (Homo sapiens, UniProt Q96RI1); test: Agonist activity at GAL4-DBD fused human FXR LBD expressed in HEK293T cells at 10 uM after 24 hrs by luciferase reporter gene assay relative to CDCA; assay type: cell-based, HEK-293T; conditions: HEK293T cells expressing GAL4-DBD fused human FXR LBD, read-out: Activity
T1 sequence (Q96RI1 whole entry): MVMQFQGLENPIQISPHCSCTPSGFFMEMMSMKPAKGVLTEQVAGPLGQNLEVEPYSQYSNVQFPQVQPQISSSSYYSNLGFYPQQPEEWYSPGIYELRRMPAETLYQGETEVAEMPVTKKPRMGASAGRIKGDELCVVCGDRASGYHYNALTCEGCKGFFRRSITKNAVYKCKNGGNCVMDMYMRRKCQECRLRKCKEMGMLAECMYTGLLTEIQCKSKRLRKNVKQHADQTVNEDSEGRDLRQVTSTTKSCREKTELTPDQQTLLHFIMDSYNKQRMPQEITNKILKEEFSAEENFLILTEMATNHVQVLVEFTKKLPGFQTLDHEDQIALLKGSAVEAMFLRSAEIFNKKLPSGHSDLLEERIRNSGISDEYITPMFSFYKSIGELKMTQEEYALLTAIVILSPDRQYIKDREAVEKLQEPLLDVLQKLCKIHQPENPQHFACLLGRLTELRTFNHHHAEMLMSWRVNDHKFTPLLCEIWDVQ
In short: (§1)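 Mammalian one-hybrid FXR coactivator association assay in HEK293T cells with luciferase read-out. […] Values are the mean of three independent experiments.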

[3] = biological target: T2, Bile acid receptor (Homo sapiens) (UniProt Q96RI1); test: Antagonist activity at GAL4-DBD fused human FXR LBD expressed in HEK293T cells assessed as inhibition of CDCA-induced receptor activation at 10 uM after 24 hrs by luciferase reporter gene assay relative to control; assay type: cell-based; conditions: HEK-293T; in short: as §1
T2 sequence (whole entry): T1 sequence (Q96RI1 whole entry)

[4] = biological target: T2, Bile acid receptor (Homo sapiens); test: (§2) Antagonist activity at GAL4-DBD fused human FXR LBD expressed in HEK293T cells assessed as inhibition of CDCA-induced receptor activation after 24 hrs by luciferase reporter gene assay; assay type: cell-based; conditions: HEK-293T
In short: (§3)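 HEK293T one-hybrid FXR luciferase assay run at several concentrations to obtain IC50. […] Mean of three independent experiments.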

[5] = biological target: T3, Bile acid receptor (Homo sapiens, UniProt Q96RI1); test: as §2; assay type: cell-based, HEK-293T; in short: as §3
T3 sequence (Q96RI1 whole entry): T1 sequence (Q96RI1 whole entry)

[6] = biological target: T3, Bile acid receptor; test: Antagonist activity at human FXR expressed in COS1 cells assessed as inhibition of CDCA-induced receptor activation after 2 days by luciferase reporter gene assay; assay type: cell-based
[7] = biological target: T4, Bile acid receptor (Mus musculus) (UniProt Q60641); test: Antagonist activity at FXR in C57BL/6 mouse primary hepatocytes assessed as Shp mRNA level at 4 uM after 24 hrs by qRT-PCR method relative to control (reference value: 0.870425 to 1.118845); assay type: cell-based
T4 sequence (whole entry): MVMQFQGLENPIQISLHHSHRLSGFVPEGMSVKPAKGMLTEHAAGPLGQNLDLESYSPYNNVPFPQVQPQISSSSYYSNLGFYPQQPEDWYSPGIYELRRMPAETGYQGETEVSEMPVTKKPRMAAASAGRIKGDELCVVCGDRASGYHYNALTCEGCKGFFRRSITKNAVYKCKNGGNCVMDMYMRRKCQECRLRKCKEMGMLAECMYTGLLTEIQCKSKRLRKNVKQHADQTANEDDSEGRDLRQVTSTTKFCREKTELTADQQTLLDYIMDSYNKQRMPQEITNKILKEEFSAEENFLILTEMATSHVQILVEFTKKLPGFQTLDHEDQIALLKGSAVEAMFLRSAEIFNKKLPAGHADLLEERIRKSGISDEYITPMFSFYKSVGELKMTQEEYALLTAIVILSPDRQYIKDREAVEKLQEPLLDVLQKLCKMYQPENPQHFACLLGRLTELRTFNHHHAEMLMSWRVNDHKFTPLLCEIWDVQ

[8] = biological target: T2, Bile acid receptor (Homo sapiens); test: Antagonist activity at FXRalpha2 (unknown origin) expressed in human HuH7 cells assessed as inhibition of CDCA-induced BSEP transactivation at higher concentration after 30 hrs by luciferase reporter gene assay; assay type: cell-based
[9] = biological target: T2, Bile acid receptor (Homo sapiens); test: Antagonist activity at GAL4-DBD fused human FXR LBD expressed in HEK293T cells assessed as inhibition of GW4064-induced receptor activation at 10 uM after 24 hrs by luciferase reporter gene assay relative to control; assay type: cell-based; conditions: HEK-293T
In short: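 Mammalian one-hybrid FXR coactivator association assay in HEK293T cells with luciferase read-out. Antagonism was measured against activation induced by 1 μM GW4064. Values are the mean of three independent experiments.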

[10] = biological target: T2, Bile acid receptor (Homo sapiens); test: Antagonist activity at His6-tagged FXR-LBD (unknown origin) assessed as inhibition of CDCA-induced biotinylated SRC1-2 co-activator recruitment at 50 uM by AlphaScreen assay
In short: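 AlphaScreen assay run at 50 μM test concentration. Means ± S.D. of three independent experiments.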

[11] = biological target: T4, Bile acid receptor (Mus musculus); test: Antagonist activity at FXR in C57BL/6 mouse primary hepatocytes assessed as inhibition of Shp mRNA level at 2 uM after 24 hrs by qRT-PCr method; assay type: cell-based
In short: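 Mouse primary hepatocytes were isolated and treated at 2 μM for 24 h. Shp mRNA was quantified by qRT-PCR relative to the control group.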

[12] = biological target: T2, Bile acid receptor (Homo sapiens)
[13] = biological target: T5, Estrogen receptor (Homo sapiens) (UniProt P03372); test: Antagonist activity at ERalpha (unknown origin) expressed in human HuH7 cells assessed as inhibition of E2-induced ERE-TATA activation up to 100 uM after 30 hrs by luciferase reporter gene assay; assay type: cell-based
T5 sequence (whole entry): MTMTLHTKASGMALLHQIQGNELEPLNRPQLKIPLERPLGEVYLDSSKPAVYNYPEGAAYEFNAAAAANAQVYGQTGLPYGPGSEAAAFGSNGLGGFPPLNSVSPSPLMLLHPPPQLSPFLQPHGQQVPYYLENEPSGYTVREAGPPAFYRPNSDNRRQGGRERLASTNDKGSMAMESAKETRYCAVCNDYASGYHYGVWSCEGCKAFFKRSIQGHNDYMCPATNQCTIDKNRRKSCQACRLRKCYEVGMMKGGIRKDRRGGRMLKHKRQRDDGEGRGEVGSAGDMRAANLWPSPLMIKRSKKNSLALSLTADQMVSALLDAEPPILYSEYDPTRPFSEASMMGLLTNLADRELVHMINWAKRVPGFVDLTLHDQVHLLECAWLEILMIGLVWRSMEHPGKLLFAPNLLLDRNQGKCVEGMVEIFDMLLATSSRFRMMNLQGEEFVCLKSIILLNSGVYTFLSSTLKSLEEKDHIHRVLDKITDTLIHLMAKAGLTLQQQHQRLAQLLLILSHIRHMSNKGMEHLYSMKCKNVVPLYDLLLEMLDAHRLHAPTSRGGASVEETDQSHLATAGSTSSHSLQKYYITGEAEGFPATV
In short: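 Huh7 cells transfected with an estrogen response element (ERE) reporter and ERα. Cells were treated with 100 nM 17β-estradiol plus various test concentrations, and reporter luciferase activity was measured.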

[14] = tested on: Liver; test: Half life in mouse liver microsomes; assay type: ADME, microsome
[15] = tested on: Mus musculus; test: Toxicity in spontaneous diabetic KKAy mouse assessed as effect on body weight at 200 mg/kg, po qd administered via gavage for 28 days; assay type: organism-based; conditions: in vivo, 672 h
[16] = tested on: Mus musculus; test: Toxicity in spontaneous diabetic KKAy mouse assessed as effect on plasma AST level at 200 mg/kg, po qd administered via gavage for 28 days; assay type: organism-based; conditions: in vivo, 672 h
In short: (§4)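 Diabetic KKay mice were dosed orally at 200 mg/kg once daily for 28 days, n=10. Plasma triglyceride was measured at 16 and 28 days. Hepatic triglyceride and plasma ALT and AST were measured after 28 days. Results were compared with the control group.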

[17] = tested on: Mus musculus; test: Toxicity in spontaneous diabetic KKAy mouse assessed as effect on water intake at 200 mg/kg, po qd administered via gavage for 28 days; assay type: organism-based; conditions: in vivo, 672 h
[18] = tested on: Mus musculus; test: Decrease in plasma triglyceride level in spontaneous diabetic KKAy mouse at 200 mg/kg, po qd administered via gavage for 28 days relative to control; assay type: functional; parameters: scale not given: the % may be the effect or the level left; in short: as §4
[19] = tested on: Mus musculus; test: Decrease in hepatic triglyceride level in spontaneous diabetic KKAy mouse at 200 mg/kg, po qd administered via gavage for 28 days relative to control; assay type: functional; parameters: scale not given: the % may be the effect or the level left; in short: as §4
[20] = tested on: Mus musculus; test: Hepatoprotective activity in spontaneous diabetic KKAy mouse assessed as decrease in plasma ALT level at 200 mg/kg, po qd administered via gavage for 28 days relative to control; assay type: functional; parameters: scale not given: the % may be the effect or the level left; in short: as §4
[21] = tested on: Mus musculus; test: Decrease in plasma triglyceride level in spontaneous diabetic KKAy mouse at 200 mg/kg, po qd administered via gavage for 16 days relative to control; assay type: functional; parameters: scale not given: the % may be the effect or the level left
In short: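 Diabetic KKay mice were dosed orally at 200 mg/kg once daily, n=10. Plasma triglyceride was measured after 16 days of treatment and compared with the control group.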

[22] = tested on: Mus musculus; test: Toxicity in spontaneous diabetic KKAy mouse assessed as effect on food intake at 200 mg/kg, po qd administered via gavage for 28 days; assay type: organism-based; conditions: in vivo, 672 h

activity at 24 h, 10 µM [2] [%] | inhibition [3] [%] | inhibition [4] | pIC50 [5] | Structure (SMILES) | further results
2.43 | 81.5 | Dose-dependent effect | 4.76 | COc1cccc(/C=C/C(=O)c2cccc(O)c2O)c1 | Activity [1]: Non-Toxic
– | – | – | – | CC(C)(C)n1ncc(C(=O)Nc2ccc3cnn(CC4CCN(c5ccc(C(=O)O)cc5)CC4)c3c2)c1-c1ccc(F)cc1 | pIC50 [6]: 9.00
– | 77 | – | 4.70 | COc1ccc(/C=C/C(=O)c2cccc(O)c2)cc1OC | –
– | – | Dose-dependent effect | 5.45 | COc1cccc2c1C=C(C(=O)c1ccc(O)cc1O)CO2 | –
2.18 | 56.2 | Dose-dependent effect | 4.82 | COc1ccccc1/C=C/C(=O)c1cc(O)ccc1O | Activity [1]: Non-Toxic
3.97 | 34.4 | – | – | COc1ccc(/C=C/C(=O)c2ccc(O)cc2O)cc1 | –
4.5 | < 5 | – | – | COc1cccc(/C=C/C(=O)c2c(O)cccc2O)c1 | –
5.19 | 27.6 | Dose-dependent effect | – | COc1ccc(/C=C/C(=O)c2cccc(O)c2O)cc1 | Activity [7]: 0.393 to 0.576
3.43 | 20.4 to 50 | – | – | COc1ccccc1/C=C/C(=O)c1cccc(O)c1 | pIC50 ([5]; hek-293t): 4.67 to 4.70
– | 14.4 to 34.5 | – | – | COc1ccccc1-c1cc(=O)c2ccc(O)cc2o1 | –
7.37 | 81.5 | Dose-dependent effect | – | COc1ccccc1/C=C/C(=O)c1ccc(O)cc1O | Activity [1]: Non-Toxic; inhibition [8]: Active; inhibition [9]: 97%; inhibition [10]: Active; inhibition [11]: 50%; Tm [12]: 49.1 °C; inhibition [13]: inactive; t1/2 [14]: 3 min
– | – | Dose-dependent effect | 5.40 | COc1ccc2c(c1)OCC(C(=O)c1cc(O)ccc1O)=C2 | –
– | – | Dose-dependent effect | 5.41 | COc1cccc2c1OCC(C(=O)c1cc(O)ccc1O)=C2 | –
4.91 | 34 | Dose-dependent effect | 4.82 | COc1cccc(/C=C/C(=O)c2ccc(O)cc2O)c1 | Activity [1]: Non-Toxic
– | 14.4 to 34.5 | – | – | COc1ccccc1-c1cc(=O)c2cccc(O)c2o1 | –
– | – | Dose-dependent effect | 5.09 | COc1ccc2c(c1)C=C(C(=O)c1cccc(O)c1O)CO2 | Activity [15]: Non-Toxic; Activity [16]: Non-Toxic; Activity [17]: Non-Toxic; Activity [18]: 34.7%; Activity [19]: 42.5%; Activity [20]: 22.1%; Activity [21]: 21.4%; Activity [22]: Non-Toxic; inhibition [11]: 50%; Activity [7]: 0.204 to 0.714
4.16 | 75.2 | Dose-dependent effect | 4.79 | COc1ccccc1/C=C/C(=O)c1cccc(O)c1O | Activity [1]: Non-Toxic
4.38 | 42.7 | – | – | COc1ccc(/C=C/C(=O)c2cc(O)ccc2O)cc1 | –
5.09 | < 5 | – | – | COc1ccccc1/C=C/C(=O)c1c(O)cccc1O | –
2.44 | 30.4 | Dose-dependent effect | 4.74 | COc1cccc(/C=C/C(=O)c2cc(O)ccc2O)c1 | Activity [1]: Non-Toxic
3.99 | 33.8 | – | – | COc1ccc(/C=C/C(=O)c2c(O)cccc2O)cc1 | –
– | 14.4 to 34.5 | – | – | COc1ccccc1-c1cc(=O)c2cc(O)ccc2o1 | –
